A selection: hits, their analogues and other compounds. The true share with any hit is near 3.9%.
SR-BI uptake up: SR-BI HDL lipid transfer activation; CHO ldlA[mSR-BI] cells, DiI-HDL uptake fluorescence, 3 h; 100 = double the neutral-control signal; actives 0.096% (n = 320,000); activation, % at 12.5 µM;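 active = mean replicate activation of at least 60% and every replicate at or above 60%; inconclusive = mean or all-replicate condition met, but not both; inactive = mean below 60% and not all replicates reaching 60%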;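 also: 0% = median plate neutral-control signal and 100% = twice that signal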
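Assay system: CHO ldlA[mSR-BI] cells, LDL receptor-null, SR-BI overexpressing; medium: Ham's F12 with 0.5% BSA, HEPES 25 mM, pH 7.4; also added: DiI-HDL 10 µg/mL; timing: 3 h uptake period with compound, 37 °C; signal: DiI fluorescence, bottom read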
GAA850 FXN act: activators of GAA850 frataxin (FXN) promoter; HEK293 lucGAA850 FXN promoter luciferase reporter, 24 h; percent of 10 µM SAHA response; activation, % at 6 µM; actives 0.56% (n = 360,000);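 active = activation above the average of all compounds screened plus 3 SD, cutoff fixed separately per campaign, cut at about 7.5% in these data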;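 also: 0% = DMSO wells and 100% = 10 µM SAHA wells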
SR-BI DiI inh: mouse SR-BI HDL lipid transfer inhibition; actives 0.96% (n = 320,000); inhibition, % at 12.5 µM; Q61009; ldlA[mSR-BI] CHO cells, DiI-HDL uptake fluorescence, 3 h;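 active = mean replicate inhibition of at least 70% and a set share of replicates each scoring 70 or more; inconclusive = meets just one of the two criteria; inactive = fails both criteria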;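 also: 0% = median of neutral control wells and 100% = median of positive control wells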
AHR activator: activates the human aryl hydrocarbon receptor; activation, % at 5 µM; P35869; AID 2796; AHR-responsive luciferase reporter cells, luminescence; actives 2.5% (n = 320,000); in the data active = activation above about 47%;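 also: 0% = vehicle wells and 100% = reference agonist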
Target sequence (P35869 whole entry, looked up): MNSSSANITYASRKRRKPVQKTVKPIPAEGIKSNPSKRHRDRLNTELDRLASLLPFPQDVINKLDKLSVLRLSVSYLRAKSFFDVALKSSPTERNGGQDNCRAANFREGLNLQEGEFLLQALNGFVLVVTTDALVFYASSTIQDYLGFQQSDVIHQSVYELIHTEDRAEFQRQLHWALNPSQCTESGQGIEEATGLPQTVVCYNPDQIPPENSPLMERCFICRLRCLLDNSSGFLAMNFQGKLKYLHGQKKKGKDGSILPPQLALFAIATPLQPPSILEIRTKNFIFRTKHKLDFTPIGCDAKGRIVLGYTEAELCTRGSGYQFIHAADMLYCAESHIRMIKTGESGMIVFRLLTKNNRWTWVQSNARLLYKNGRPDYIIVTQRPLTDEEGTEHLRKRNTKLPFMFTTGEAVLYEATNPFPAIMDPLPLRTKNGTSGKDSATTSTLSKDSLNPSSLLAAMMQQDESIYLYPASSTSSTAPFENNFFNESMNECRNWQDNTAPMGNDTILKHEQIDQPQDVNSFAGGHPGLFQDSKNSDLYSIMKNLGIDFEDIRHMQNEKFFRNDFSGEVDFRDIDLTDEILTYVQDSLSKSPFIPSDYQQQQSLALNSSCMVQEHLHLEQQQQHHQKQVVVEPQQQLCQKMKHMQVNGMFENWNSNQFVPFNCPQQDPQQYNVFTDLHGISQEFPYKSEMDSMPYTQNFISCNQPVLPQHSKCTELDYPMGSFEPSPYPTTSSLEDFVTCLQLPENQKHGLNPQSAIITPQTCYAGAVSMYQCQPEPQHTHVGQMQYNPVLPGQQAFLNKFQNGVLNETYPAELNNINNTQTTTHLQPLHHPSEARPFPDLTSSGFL
HIF act: HIF pathway transcriptional activation; U2OS HRE-luciferase reporter, luminescence; normalized: DMSO 0%, desferrioxamine 100%; activation, % at 7.5 µM (by protocol); actives 0.32% (n = 300,000);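 active = mean activation of at least 10% of the iron chelator positive control signal, with at least half of replicates also reaching 10%; inconclusive = mean and replicate majority disagree about reaching 10%; inactive = mean and most replicates under 10%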
ABCB6 inh 2: blocks the human ABCB6 transporter. fluorescence ratio to DMSO, % at 10 µM. actives 0.19% (n = 360,000). AID 602162. K562-ABCB6 porphyrin accumulation, flow cytometry, 1 h; stronger effect = lower value. Q9NP58;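 active = fluorescence ratio to DMSO below 75%, the collection mean minus 3 SD; inconclusive = too few cells collected in the well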;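 also: signal is porphyrin accumulated inside mitochondria; 100% equals median channel fluorescence of DMSO control wells; lower ratio means ABCB6 inhibition with less porphyrin fluorescence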
DiI quench: counter-screen for SR-BI lipid transfer inhibitors: DiI fluorescence quenchers | shares compounds with SR-BI DiI inh | actives 20% (n = 470) | cell-free DiI-HDL fluorescence quenching, 30 min | AC50, µM (titrated, usually from 35 µM), for the others: at the top dose activity change, negative = quenching;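 active = quenching, a falling signal, with AC50 below a set limit tied to the top valid dose, actives reach about 32 µM in these data; inconclusive = no clear call, values can overlap the other calls; inactive = rising signal, and the rest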
Active calls of the source: *.

Screening CC(C)C(=O)N1CCN(c2ccccc2NC(=O)c2ccc([N+](=O)[O-])o2)CC1 returned SR-BI uptake up -3.1, GAA850 FXN act -0.6, SR-BI DiI inh 3.1, AHR activator 5.4, HIF act -4.7 and ABCB6 inh 2 99.0.
`Cc1ccc(-c2cc(C(F)F)n3ncc(C(=O)N4CCN(c5cccc(C)c5C)CC4)c3n2)cc1` gave SR-BI uptake up -45.5, GAA850 FXN act 2.2, SR-BI DiI inh 45.5, AHR activator 3.2, HIF act -0.4, ABCB6 inh 2 91.0 and DiI quench 0.5%.
For O=[N+]([O-])c1ccc2c(c1)C(=Nc1ccccc1)c1ccccc1-2 the results were SR-BI uptake up -2.2, GAA850 FXN act 1.4, SR-BI DiI inh 2.2 and ABCB6 inh 2 98.0.
CC(=O)Oc1ccc(C(=O)Nc2cc(NC(=O)c3ccc(OC(C)=O)cc3)cc(C(=O)NC(C)(C)C)c2)cc1 was read as SR-BI uptake up -22.1, GAA850 FXN act 0.9, SR-BI DiI inh 22.1, AHR activator 0.3, HIF act -0.2, ABCB6 inh 2 94.0 and DiI quench 6.3%.
Cc1ccc(-c2csc(N3CCN(c4ccc5nc(-c6ccncc6)n(CCN6CCCCC6)c5c4)CC3)n2)cc1 was read as SR-BI uptake up -70.4, GAA850 FXN act 3.2, SR-BI DiI inh 70.4*, AHR activator 6.3, HIF act -0.1, ABCB6 inh 2 109.0 and DiI quench -18.9%.
`CCOC(=O)c1cccc(NC(=O)Nc2cc(OC)ccc2OC)c1` gave SR-BI uptake up -109.3, GAA850 FXN act -0.9, SR-BI DiI inh 109.3*, AHR activator 9.1, HIF act 0.4, ABCB6 inh 2 93.0 and DiI quench 4.81µM*.
For CCCCCC(=O)Nc1c2c(nc3ccccc13)CCC2 the results were SR-BI uptake up 25.5, GAA850 FXN act 2.3, SR-BI DiI inh -25.5, AHR activator 4.9, HIF act -1.5 and ABCB6 inh 2 114.0.
`Cc1ccccc1-c1cc(C(=O)NCc2cccc(Br)c2)nn1CC1CC(c2cccc([N+](=O)[O-])c2)=NO1` (centres undefined) gave SR-BI uptake up -33.6, GAA850 FXN act -0.6, SR-BI DiI inh 33.6, AHR activator -0.1, ABCB6 inh 2 93.0 and DiI quench -0.6%.
Screening Cc1ccc(-c2cc(C(=O)Nc3sc4c(c3C(=O)NCc3ccco3)CCC4)[nH]n2)c(O)c1 returned SR-BI uptake up -82.6, GAA850 FXN act 3.0, SR-BI DiI inh 82.6*, AHR activator -2.0, HIF act -0.3, ABCB6 inh 2 99.0 and DiI quench inactive.
Screening CCNS(=O)(=O)c1ccc(C(=O)OCC(=O)N2CCCc3ccccc32)cc1 returned GAA850 FXN act 0.3, SR-BI DiI inh -19.0, AHR activator 2.7 and ABCB6 inh 2 98.0.
`COc1cccc(C(=O)NCC(=O)N/N=C/c2cccnc2)c1` gave SR-BI uptake up 10.5, GAA850 FXN act 0.6, SR-BI DiI inh -10.5, AHR activator 3.2, HIF act -0.5 and ABCB6 inh 2 89.0.
For CCOC(=O)Nc1cccc(NC(=O)c2cc(OC)cc(OC)c2)c1 the results were SR-BI uptake up -74.4, GAA850 FXN act -0.2, SR-BI DiI inh 74.4*, AHR activator 1.3, HIF act 0.5, ABCB6 inh 2 100.0 and DiI quench 9.7%.
`O=C(O)c1cc(N2C(=O)C=CC2=O)cc(N2C(=O)C=CC2=O)c1` gave SR-BI uptake up 9.2, GAA850 FXN act -0.9, SR-BI DiI inh -9.2, ABCB6 inh 2 95.0 and DiI quench -3.2%.
Cc1cc(C)cc(N(CCC#N)C(=O)COC(=O)CCc2c[nH]c3ccccc23)c1 was read as SR-BI uptake up -73.8, GAA850 FXN act -2.4, SR-BI DiI inh inconclusive, AHR activator 3.2, ABCB6 inh 2 98.0 and DiI quench -13.2%.
`CC(C)CNC(=O)C1CCN(S(=O)(=O)c2ccc(-n3cnnn3)cc2)CC1` gave SR-BI uptake up 11.4, GAA850 FXN act -0.2, SR-BI DiI inh -11.4, AHR activator 0.3, HIF act -0.6 and ABCB6 inh 2 99.0.
For CN(CC(=O)Nc1ccc(Cl)cc1)C1=NS(=O)(=O)c2ccccc21 the results were SR-BI uptake up -5.3, GAA850 FXN act 2.2, SR-BI DiI inh 5.3, AHR activator 2.3 and ABCB6 inh 2 99.0.
Screening CC(C)c1cc(CNC(=O)C2CCC(=O)N(CCc3ccc(Cl)cc3)C2)on1 (centres undefined) returned SR-BI uptake up -78.4, GAA850 FXN act -1.3, SR-BI DiI inh 78.4*, AHR activator 0.6, HIF act 0.3, ABCB6 inh 2 103.0 and DiI quench -1.2%.
`O=C(NC1CCCC1)C(c1c[nH]c2ccccc12)N(C(=O)Cn1nnc(-c2ccc(Cl)cc2)n1)c1ccccc1` (centres undefined) gave SR-BI uptake up 6.3, GAA850 FXN act -1.7, SR-BI DiI inh -6.3, AHR activator -1.3, HIF act -0.1, ABCB6 inh 2 95.0 and DiI quench -1.0%.
Screening CCCCCCCCCC(=O)Nn1cnc2ccccc2c1=O returned SR-BI uptake up 4.3, GAA850 FXN act 1.9, SR-BI DiI inh -4.3, AHR activator -1.6, HIF act -0.1 and ABCB6 inh 2 103.0.
For CCCOC(=O)c1cc(-c2ccc(/C=C3/C(=O)N(C)C(=O)C(C#N)=C3C)o2)ccc1Cl the results were SR-BI uptake up -25.3, GAA850 FXN act 2.5, SR-BI DiI inh 25.3, AHR activator 3.2 and ABCB6 inh 2 101.0.
For CCn1c(-c2cccs2)nc2ccccc21 the results were SR-BI uptake up -9.8, GAA850 FXN act 1.5, SR-BI DiI inh 9.8, AHR activator 2.9, HIF act 0.3 and ABCB6 inh 2 96.0.
`N#CC1(NC(=O)COC(=O)c2ccccc2SCC(=O)N2CCCC2)CCCCC1` gave SR-BI uptake up 10.6, GAA850 FXN act -0.4, SR-BI DiI inh -10.6, AHR activator -3.0, HIF act -0.2 and ABCB6 inh 2 97.0.
For CN(C(=O)COC(=O)CCc1c[nH]c2ccccc12)c1ccccc1 the results were SR-BI uptake up 25.0, GAA850 FXN act -0.5, SR-BI DiI inh -25.0, AHR activator 0.1, HIF act -0.5, ABCB6 inh 2 101.0 and DiI quench -5.1%.
For CCSCC1COC(c2cccn2Cc2ccc(C)cc2)=N1 (centres undefined) the results were SR-BI uptake up -70.1, GAA850 FXN act 0.7, SR-BI DiI inh inconclusive, AHR activator 0.5, HIF act -11.2, ABCB6 inh 2 90.0 and DiI quench -5.3%.

High-throughput results from PubChem BioAssay.
